What was measured:
Assay type in all cases: in vivo, Wistar rats
[1] = Pharmacokinetics of oral DAS in rats with or without SA pretreatment; settings: for k el: Kel; for MRT inf: MRT 0-inf_obs
CYP3A2 = assay: Hepatic and intestinal CYP3A2 protein expression
In short: (§1)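 Wistar rats (n = 6/group), fasted overnight and dosed by intragastric gavage: saline for 7 days; saline for 6 days, then the drug at 25 mg/kg p.o. on day 7; the drug on day 7 given 2 h after test compound at 40 mg/kg; or test compound at 40 mg/kg for 7 days. Liver and intestine protein (BCA) was run on 10% SDS-PAGE and blotted to PVDF. Primary antibodies with β-actin overnight at 4 °C, secondary 2 h, chemiluminescence, densitometry. Mean ± SD, one-way ANOVA.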

Pgp/MDR1 = assay: Hepatic and intestinal Pgp/MDR1 protein expression
In short: as §1

BCRP/ABCG2 = assay: Hepatic and intestinal BCRP/ABCG2 protein expression
In short: as §1

[2] = Wistar, rat, plasma, po, 25 mg/kg, rats, DAS 25 mg/kg p.o. after SA 40 mg/kg p.o. pretreatment for seven days, Mean ± SD
[3] = Wistar, rat, plasma, po, 25 mg/kg, rats, DAS 25 mg/kg p.o. single dose, alone, Mean ± SD
[4] = decrease, SA 40 mg/kg + DAS 25 mg/kg vs DAS alone, rats
[5] = increase, SA 40 mg/kg + DAS 25 mg/kg vs DAS alone, rats
[6] = rats, DAS 25 mg/kg p.o. after SA 40 mg/kg p.o. pretreatment for seven days, Mean ± SD
[7] = rats, DAS 25 mg/kg p.o. single dose, alone, Mean ± SD
[8] = intestine, SA 40 mg/kg alone vs normal rats
[9] = liver, SA 40 mg/kg alone vs normal rats
[10] = intestine, SA-pretreated rats + DAS vs DAS alone
[11] = liver, SA-pretreated rats + DAS vs DAS alone

Cc1nc(Nc2ncc(C(=O)Nc3c(C)cccc3Cl)s2)cc(N2CCN(CCO)CC2)n1 [DAS, Dasatinib] showed a half-life ([1]; Wistar, rat, plasma, po, 25 mg/kg) of 5.59 ± 0.2 h, an AUC(0-t) [1, 2] of 2.21 ± 0.0963 µg·h/mL and an AUC(0-t) [1, 3] of 1.72 ± 0.0706 µg·h/mL. It also gave a Cmax [1, 2] of 0.419 ± 0.0188 µg/mL, a Cmax [1, 3] of 0.259 ± 0.00971 µg/mL and a k el [1, 2] of 3.33e-05 s⁻¹. For the same molecule, the k el [1, 3] was 4.44e-05 s⁻¹, the MRT inf [1, 2] was 8.2 ± 0.25 h and the MRT inf [1, 3] was 7.31 ± 0.17 h. For the same molecule, the “% Change in Cl” value [1, 4] was 26.97%, the “% Change in Kel” value [1, 4] was 22.33% and the “% Change in Vd” value [1, 4] was 5.96%. For the same molecule, the “% Change in AUC 0-t” value [1, 5] was 28.98%, the “% Change in AUMC 0-∞” value [1, 5] was 53.63% and the “% Change in Cmax” value [1, 5] was 62.02%. For the same molecule, the “% Change in MRT 0-inf_obs” value [1, 5] was 12.08%, the “% Change in T1/2” value [1, 5] was 28.82% and the “% Change in Tmax” value [1, 5] was 100%. For the same molecule, the “AUMC 0-∞” value [1, 6] was 23569.00 ± 1418.58 ng/mL*h^2, the Cl [1, 6] was 0.009 ± 0.00 (mg/kg)/(ng/mL)/h and the Tmax [1, 6] was 2.00 ± 0.00 h. The Vd [1, 6] was 0.070 ± 0.004 (mg/kg)/(ng/mL), the “AUMC 0-∞” value [1, 7] was 15341.83 ± 607.98 ng/mL*h^2 and the Cl [1, 7] was 0.012 ± 0.001 (mg/kg)/(ng/mL)/h. The T1/2 [1, 7] was 4.34 ± 0.11 h, the Vd [1, 7] was 0.075 ± 0.003 (mg/kg)/(ng/mL) and the “increase of intestinal CYP3A2 protein expression” value (CYP3A2; intestine, DAS administered rats (25 mg/kg p.o.) vs normal rats) was 92.97%. The “increase of hepatic CYP3A2 protein expression” value (CYP3A2; liver, DAS administered rats (25 mg/kg p.o.) vs normal rats) was 92.03%, the “induction of intestinal Pgp/MDR1 protein expression” value (Pgp/MDR1; intestine, DAS administration vs normal rats) was 76.42% and the “induction of hepatic Pgp/MDR1 protein expression” value (Pgp/MDR1; liver, DAS administration vs normal rats) was 72.30%. For the same molecule, the “induction of intestinal BCPR/ABCG2 protein expression” value (BCRP/ABCG2; intestine, DAS per-oral administration vs normal rats) was 73.55% and the “induction of hepatic BCPR/ABCG2 protein expression” value (BCRP/ABCG2; liver, DAS per-oral administration vs normal rats) was 75.09%.
For COc1cc(/C=C/C(=O)O)cc(OC)c1O [SA, Sinapic acid], the “inhibition of intestinal CYP3A2 protein expression” value (CYP3A2; [8]) was 89.47%, the “inhibition of hepatic CYP3A2 protein expression” value (CYP3A2; [9]) was 88.91% and the “inhibition of hepatic CYP3A2 protein expression” value (CYP3A2; liver, SA 40 mg/kg pretreatment for seven days + DAS vs DAS administered rats) was 57.11%. For the same molecule, the “inhibition of intestinal Pgp/MDR1 protein expression” value (Pgp/MDR1; [8]) was 76.93%, the “inhibition of intestinal Pgp/MDR1 protein expression” value (Pgp/MDR1; [10]) was 47.43% and the “inhibition of hepatic Pgp/MDR1 protein expression” value (Pgp/MDR1; [9]) was 84.93%. For the same molecule, the “inhibition of hepatic Pgp/MDR1 protein expression” value (Pgp/MDR1; [11]) was 44.06%, the “inhibition of intestinal BCPR/ABCG2 protein” value (BCRP/ABCG2; [10]) was 50.48% and the “inhibition of hepatic BCPR/ABCG2 protein” value (BCRP/ABCG2; [11]) was 51.44%.
